Results collected from several papers.
Lines come from different studies, so protocols differ.
Target: Cyclin-dependent kinase 13 (CDK13, Homo sapiens, UniProt Q14004)

O=C(c1ccc(Nc2ncc(Cl)c(-c3cc4ccccc4s3)n2)cc1)N1CCC(N2CCCC2)CC1  remaining binding (binding, competition with immobilised ligand; 1 µM): 36%
O=C(O)[C@H]1[C@H](Cn2nnc3ccccc3c2=O)CC[C@@H]1C(=O)c1ccc(OCCC2CCOCC2)cc1  remaining binding (cell-free assay, competition with immobilised ligand; 1 µM): 93%
O=C(Nc1c[nH]nc1C(=O)NC1CCNCC1)c1cc(F)cc(F)c1  remaining binding (binding, competition with immobilised ligand; 1 µM): 100%
CC1CCCN1c1nccc(-c2cnn3ncccc23)n1 (stereo not shown)  remaining binding (binding; 1 µM): 100%
O=C(Nc1cccnn1)N1CCC(=Cc2cccc(Oc3ccc(C(F)(F)F)cn3)c2)CC1  remaining binding (cell-free assay, competition with immobilised ligand; 1 µM): 100%
CNC(=O)[C@@H]1CC[C@@H](n2c(-c3ccc4cnccc4c3)nc3ccc(C(=O)NCc4cccc(C(N)=O)c4)cc32)C1  remaining binding (binding, competition with immobilised ligand; 1 µM): 100%
Nc1ncc2c(n1)-c1c([nH]c3ccc(C#CC4CC4)cc13)CCCC2  remaining binding (binding, competition with immobilised ligand; 1 µM): 84%
CN(C)c1ncc(F)c(-c2cnn3ncccc23)n1  remaining binding (binding; 1 µM): 96%
CC(=O)C1=C(C)N(c2cccc(C(F)(F)F)c2)C(=O)N[C@@H]1c1ccc(C#N)nc1  remaining binding (cell-free assay, competition with immobilised ligand; 1 µM): 100%
CN(CCCC(F)(F)F)c1nccc(-c2cnn3ncccc23)n1  remaining binding (binding; 1 µM): 100%
O=C(NCCCN1CCOCC1)c1ccc(Nc2ncc(Cl)c(-c3ccc(Cl)s3)n2)cc1  remaining binding (binding, competition with immobilised ligand; 1 µM): 34%
O=C(Nc1cccnn1)N1CC(C/C=C/c2cncc(Oc3ccc(C(F)(F)F)cn3)n2)C1  remaining binding (cell-free assay, competition with immobilised ligand; 1 µM): 98%
N[C@H]1CCN(c2nccc(-c3cnn4ncccc34)n2)C1  remaining binding (binding; 1 µM): 64%
COc1ncc2cc3ccccc3nc2c1C#N  remaining binding (cell-free assay, competition with immobilised ligand; 5 µM): 92%
CN(C)c1nccc(-c2cnn3ncccc23)n1  remaining binding (binding; 1 µM): 84%
COCCOc1nc(-c2ccc(Cl)nc2)nc2c1CN(C(=O)c1ncn3ccccc13)CC2  remaining binding (cell-free assay, competition with immobilised ligand; 0.1 µM): 100%
O=C(NCCCN1CCOCC1)c1ccc(Nc2nccc(-c3cc4ccccc4s3)n2)cc1  remaining binding (binding, competition with immobilised ligand; 1 µM): 68%
C[C@@H]1CCN(c2nccc(-c3cnn4ncccc34)n2)C1  remaining binding (binding; 1 µM): 72%
CN(C)C(=O)Cn1cc(-c2nc([C@@](C)(c3ccc(-c4cnc(N)nc4)cc3)C3CC3)no2)cn1  remaining binding (cell-free assay, competition with immobilised ligand; 1 µM): 83%
